The source of these data is ChEMBL document CHEMBL1129660, “Studies on 6-aminoquinolones: synthesis and antibacterial evaluation of 6-amino-8-methylquinolones” (J Med Chem, 1996).

The structures appear in SMILES notation. Converted amounts (≈) assume the structure as drawn.

In assay [1] the test system is Enterococcus faecalis. As to the kind of experiment: Antibacterial activity tested against Enterococcus faecalis; Range is 0.13-0.25 ug/mL. Format: functional.
In another assay the test system is Shigella. The assay is described as follows: Antibacterial activity tested against Shigella enteritidis. Type of assay: functional. The method, boiled down: (§1)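 MICs (µg/mL) determined by conventional agar dilution against a panel of eight Gram-negative and five Gram-positive reference strains.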
Another assay deals with Klebsiella pneumoniae. The assay is described as follows: Antibacterial activity tested against Klebsiella pneumoniae (Klebsiella pneumoniae) ATCC 10031. Format: functional. The method, boiled down:
as §1

For the next assay, the system named is Providencia stuartii. As to the kind of experiment: Antibacterial activity tested against Providencia stuartii CNUR 5. Type of assay: functional. The method in brief:
as §1

In assay [2] the test system is Staphylococcus epidermidis. The assay is described as follows: Antibacterial activity tested against Staphylococcus epidermidis CPHL A2. Format: functional. The method in brief:
as §1

The test system of assay [3] is Escherichia coli. As to the kind of experiment: Inhibitory activity against gyrase supercoiling activity from Escherichia coli. Format: functional. The method, boiled down: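 Inhibition of DNA gyrase supercoiling activity, by a previously described protocol with slight modifications. IC50 derived by densitometric quantification of the supercoiled DNA peak in an agarose gel.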

Assay [4] is described as follows: Geometric mean of antibacterial activity (Gram -ve bacteria) of the compound. Format: functional. The method in brief:
(§2)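 Geometric means calculated from agar-dilution MICs (µg/mL), taken separately across the five Gram-positive and the eight Gram-negative panel strains.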

In assay [5] the test system is Streptococcus pneumoniae. The assay is described as follows: Antibacterial activity tested against Streptococcus pneumoniae; Range is 1-2 ug/mL. Type of assay: functional.
Assay [6] concerns Escherichia coli. The assay is described as follows: Antibacterial activity tested against Escherichia coli ISF 432. Format: functional. The method in brief:
as §1

Assay [7] has as its system Staphylococcus aureus. The assay is described as follows: Antibacterial activity against Staphylococcus aureus MPR 5. Type of assay: functional. The method, boiled down: as §1
Another assay has as its system Proteus vulgaris. The assay is described as follows: Antibacterial activity tested against Proteus vulgaris CNUR 5. Format: functional. The method in brief:
as §1

For assay [8], the system named is Enterococcus faecalis. As to the kind of experiment: Antibacterial activity tested against Streptococcus faecalis LEP Br. Type of assay: functional. The method, boiled down: as §1
Assay [9] relates to Staphylococcus aureus. As to the kind of experiment: Antibacterial activity tested against Staphylococcus aureus; Range is 0.016-0.13 ug/mL. Format: functional.
The subject of a further assay is Pseudomonas aeruginosa. The assay is described as follows: Antibacterial activity tested against P. ae (Pseudomonas aeruginosa) ATCC 9027. Type of assay: functional. The method in brief: as §1
The next assay relates to Enterobacter cloacae. The assay is described as follows: Antibacterial activity tested against Enterobacter cloacae OMNFI 174. Type of assay: functional.
A further assay deals with Bacteria. The assay is described as follows: Geometric mean of antibacterial activity (Gram +ve bacteria) of the compound. Type of assay: functional. The method in brief: as §2
In assay [10] the test system is Staphylococcus epidermidis. As to the kind of experiment: Antibacterial activity tested against Staphylococcus epidermidis HCF Berset C. Format: functional. The method in brief:
as §1

Assay [11] deals with Escherichia coli. As to the kind of experiment: Antibacterial activity tested against Escherichia coli ATCC 8739. Format: functional. The method, boiled down:
as §1

The subject of assay [12] is Enterococcus faecium. The assay is described as follows: Antibacterial activity tested against Enterococcus faecium; Range is 0.13-2 ug/mL. Format: functional.
For assay [13], the system named is Staphylococcus aureus. As to the kind of experiment: Antibacterial activity tested against Staphylococcus aureus Methicillin-and Ciprofloxacin resistants; Range is 1-2 ug/mL. Format: functional.
Assay [14] relates to Staphylococcus aureus. The assay is described as follows: Antibacterial activity against Staphylococcus aureus ATCC 6538. Format: functional. The method in brief:
as §1

Assay [15] concerns Enterococcus faecium. As to the kind of experiment: Antibacterial activity tested against Enterococcus faecium; Range is 1-2 ug/mL. Format: functional.
In assay [16] the test system is Enterococcus faecalis. As to the kind of experiment: Antibacterial activity tested against Enterococcus faecalis; Range is 0.13-0.5 ug/mL. Format: functional.
Assay [17] deals with Staphylococcus aureus. The assay is described as follows: Antibacterial activity tested against Staphylococcus aureus Methicillin-and Ciprofloxacin resistants; Range is 2-4 ug/mL. Format: functional.
Assay [18] concerns Staphylococcus aureus. As to the kind of experiment: microbe, parasite or virus in culture.
For assay [19], the system named is Mus musculus. As to the kind of experiment: Efficacy against Septicemia caused by Staphylococcus aureus in mice by Oral administration. Format: functional. The method in brief: (§3)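 S. aureus Smith ATCC19636, overnight brain-heart infusion culture diluted in 5% mucin, given i.p. (0.5 mL) to male and female CD-1 mice (18-22 g). Single s.c. or oral dose within 10 min of infection, drug in DMSO/0.5% methocel or as suspension. 3-5 dose groups of six mice; ED50 with 95% limits by Spearman-Kärber from day-7 survival.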

The subject of assay [20] is Staphylococcus aureus. As to the kind of experiment: microbe, parasite or virus in culture. This is another data set of the same source.
Assay [21] deals with Enterococcus faecium. As to the kind of experiment: microbe, parasite or virus in culture.
The subject of assay [22] is Mus musculus. As to the kind of experiment: Efficacy against Septicemia caused by Staphylococcus aureus in mice by subcutaneous administration. Format: functional. The following applies: sc. The method in brief:
as §3

For assay [23], the system named is Enterococcus faecalis. The assay is described as follows: microbe, parasite or virus in culture.
In assay [24] the test system is Staphylococcus aureus. The assay is described as follows: Antibacterial activity tested against Staphylococcus aureus; Range is 0.06-0.13 ug/mL. Type of assay: functional.
The subject of assay [25] is Staphylococcus aureus. The assay is described as follows: Antibacterial activity tested against Staphylococcus aureus Methicillin-and Ciprofloxacin resistants; Range is 4-32 ug/mL. Format: functional.
Assay [26] has as its system Enterococcus faecalis. The assay is described as follows: Antibacterial activity tested against Enterococcus faecalis; Range is 0.25-0.5 ug/mL. Type of assay: functional.
The subject of assay [27] is Streptococcus pneumoniae. As to the kind of experiment: Antibacterial activity tested against Streptococcus pneumoniae; Range is 0.5-2 ug/mL. Type of assay: functional.
Assay [28] deals with Enterococcus faecium. As to the kind of experiment: Antibacterial activity tested against Enterococcus faecium; Range is 0.25-4 ug/mL. Type of assay: functional.

As a reminder, the IC50 is the concentration at which inhibition is half-maximal. Low readings indicate greater potency in that assay, high ones weaker potency in that assay. Regarding `Cc1c(N2CCC(C)CC2)c(N)cc2c(=O)c(C(=O)O)cn(C3CC3)c12`, the MIC with Enterococcus faecalis [1] came to 0.13 µg/mL (≈ 0.366 µM); in the assay on Shigella it was 0.5 µg/mL (≈ 1.41 µM); against Klebsiella pneumoniae it was 0.03 µg/mL (≈ 0.0844 µM); in the assay on Providencia stuartii, 0.5 µg/mL (≈ 1.41 µM); in assay [2], 0.125 µg/mL (≈ 0.352 µM); in the assay with Streptococcus pneumoniae [5], 1 µg/mL (≈ 2.81 µM). Moreover, the MIC came to 0.03 µg/mL (≈ 0.0844 µM) against Escherichia coli [6]; 0.06 µg/mL (≈ 0.169 µM) in the assay with Staphylococcus aureus [7]; 8 µg/mL (≈ 22.5 µM) against Proteus vulgaris; 0.5 µg/mL (≈ 1.41 µM) against Enterococcus faecalis [8]; 0.016 µg/mL (≈ 0.045 µM) in the assay on Staphylococcus aureus [9]; 1 µg/mL (≈ 2.81 µM) against Pseudomonas aeruginosa. The MIC against Enterobacter cloacae came to 0.5 µg/mL (≈ 1.41 µM); in assay [10], 0.125 µg/mL (≈ 0.352 µM); in the assay with Escherichia coli [11] it was 0.03 µg/mL (≈ 0.0844 µM); in the assay with Enterococcus faecium [12] it was 0.13 µg/mL (≈ 0.366 µM); in the assay on Staphylococcus aureus [13], 1 µg/mL (≈ 2.81 µM); in the assay with Staphylococcus aureus [14] it was 0.06 µg/mL (≈ 0.169 µM). Further, the IC50 with Escherichia coli [3] amounted to 5.86 µg/mL (≈ 16.5 µM). Also, the figures for the Geometric mean (in assay [4]; in the assay on Bacteria) were 0.268 and 0.122, respectively.

For `Cc1c(N2CCCCC2)c(N)cc2c(=O)c(C(=O)O)cn(C3CC3)c12`, the MIC against Shigella worked out at 0.25 µg/mL (≈ 0.732 µM); in the assay with Klebsiella pneumoniae it was 0.03 µg/mL (≈ 0.0879 µM); in the assay on Providencia stuartii, 0.5 µg/mL (≈ 1.46 µM); in assay [2] it was 0.125 µg/mL (≈ 0.366 µM); in the assay on Enterococcus faecium [15] it was 1 µg/mL (≈ 2.93 µM); in the assay on Streptococcus pneumoniae [5] it was 1 µg/mL (≈ 2.93 µM). Further, the MIC against Escherichia coli [6] was found to be 0.03 µg/mL (≈ 0.0879 µM); in the assay on Enterococcus faecalis [16], 0.5 µg/mL (≈ 1.46 µM); in the assay with Staphylococcus aureus [17] it was 2 µg/mL (≈ 5.86 µM); against Staphylococcus aureus [7], 0.06 µg/mL (≈ 0.176 µM); with Proteus vulgaris it was 8 µg/mL (≈ 23.4 µM); against Enterococcus faecalis [8] it was 0.5 µg/mL (≈ 1.46 µM). The MIC with Staphylococcus aureus [9] came out at 0.016 µg/mL (≈ 0.0469 µM); in the assay with Pseudomonas aeruginosa, 1 µg/mL (≈ 2.93 µM); against Enterobacter cloacae, 0.25 µg/mL (≈ 0.732 µM); in assay [10], 0.125 µg/mL (≈ 0.366 µM); with Escherichia coli [11], 0.03 µg/mL (≈ 0.0879 µM); in the assay on Staphylococcus aureus [14], 0.06 µg/mL (≈ 0.176 µM). In the assay on Escherichia coli [3], this compound showed an IC50 of 3.22 µg/mL (≈ 9.43 µM). For the same compound, the Geometric mean in assay [4] was determined as 0.225; in the assay on Bacteria, 0.123.

Broadly, the ED50 is the dose at which the effect has come halfway, by size or by number of responders. Read a low ED50 as greater potency. Turning to `O=C(O)c1cn(C2CC2)c2cc(N3CCNCC3)c(F)cc2c1=O` [CIPROFLOXACIN], the MIC against Staphylococcus aureus [18] came out at 0.13 µg/mL (≈ 0.392 µM); against Providencia stuartii it was 0.06 µg/mL (≈ 0.181 µM); in assay [2], 0.06 µg/mL (≈ 0.181 µM); with Staphylococcus aureus [7] it was 0.06 µg/mL (≈ 0.181 µM); with Proteus vulgaris, 0.5 µg/mL (≈ 1.51 µM); against Enterococcus faecalis [8], 0.5 µg/mL (≈ 1.51 µM). Further, the MIC worked out at 0.06 µg/mL (≈ 0.181 µM) with Pseudomonas aeruginosa; 4 µg/mL (≈ 12.1 µM) in the assay with Staphylococcus aureus [20]; 1 µg/mL (≈ 3.02 µM) in the assay on Enterococcus faecium [21]; 0.06 µg/mL (≈ 0.181 µM) in assay [10]; 0.06 µg/mL (≈ 0.181 µM) against Staphylococcus aureus [14]; 0.5 µg/mL (≈ 1.51 µM) with Enterococcus faecalis [23]. In addition, the values for the ED50 in the assay on Mus musculus [19] and in the assay with Mus musculus [22] were 7 mg/kg and 0.9 mg/kg, respectively. For the same compound, the Geometric mean in assay [4] was found to be 0.033; in the assay with Bacteria, 0.092.

As to `Cc1c(N2CCC(O)CC2)c(N)cc2c(=O)c(C(=O)O)cn(C3CC3)c12`, the MIC turned out to be 0.25 µg/mL (≈ 0.699 µM) in the assay with Shigella; 0.03 µg/mL (≈ 0.0839 µM) against Klebsiella pneumoniae; 1 µg/mL (≈ 2.8 µM) in the assay on Providencia stuartii; 0.06 µg/mL (≈ 0.168 µM) in assay [2]; 0.03 µg/mL (≈ 0.0839 µM) against Escherichia coli [6]; 0.125 µg/mL (≈ 0.35 µM) against Staphylococcus aureus [7]. The MIC amounted to 16 µg/mL (≈ 44.8 µM) against Proteus vulgaris; 0.06 µg/mL (≈ 0.168 µM) with Staphylococcus aureus [24]; 4 µg/mL (≈ 11.2 µM) with Staphylococcus aureus [25]; 0.5 µg/mL (≈ 1.4 µM) against Enterococcus faecalis [8]; 2 µg/mL (≈ 5.6 µM) against Pseudomonas aeruginosa; 0.25 µg/mL (≈ 0.699 µM) with Enterococcus faecalis [26]. Further, the MIC against Enterobacter cloacae was determined as 0.5 µg/mL (≈ 1.4 µM); in [10] it was 0.06 µg/mL (≈ 0.168 µM); in the assay on Escherichia coli [11], 1 µg/mL (≈ 2.8 µM); in the assay with Streptococcus pneumoniae [27], 0.5 µg/mL (≈ 1.4 µM); in the assay with Enterococcus faecium [28] it was 0.25 µg/mL (≈ 0.699 µM); in the assay on Staphylococcus aureus [14], 0.06 µg/mL (≈ 0.168 µM). The compound further had an IC50 in the assay on Escherichia coli [3] of 5.74 µg/mL (≈ 16.1 µM). For the same compound, the values for the Geometric mean (in assay [4]; in the assay on Bacteria) were 0.495 and 0.106, respectively.
